Assay results reported in ChEMBL document CHEMBL1124774, “Synthesis and biological activity of some derivatives of rifamycin P” (1990).

How the values were obtained:
Assay type in all cases: functional
Escherichia coli = assay: In vitro antibacterial activity of compound against Escherichia coli SKF 12140
Klebsiella pneumoniae = assay: In vitro antibacterial activity of compound against Klebsiella pneumoniae ISM
[1] = test system: Mycobacterium scrofulaceum; assay: In vitro activity of compound against slowly growing Mycobacterium scrofulaceum 1292
Method in brief: (§1)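 Medium was Middlebrook 7H10 agar with 2% glycerol and 10% OADC. Organisms from Loevenstein-Jensen slants were grown in 7H9 broth with 0.5% Tween and 10% OADC, adjusted to McFarland no. 1, and spotted with a multipoint inoculator. Sealed plates were incubated at 22, 30 or 37 °C for 4-20 days depending on strain.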

[2] = test system: Mycobacterium scrofulaceum; assay: In vitro activity of compound against slowly growing Mycobacterium scrofulaceum 1293; method in brief: as §1
[3] = test system: Mycobacterium scrofulaceum; assay: In vitro activity of compound against slowly growing Mycobacterium scrofulaceum 1297; method in brief: as §1
[4] = test system: Mycobacterium scrofulaceum; assay: In vitro activity of compound against slowly growing Mycobacterium scrofulaceum 1301; method in brief: as §1
[5] = test system: Mycolicibacterium smegmatis; assay: In vitro activity of compound against rapidly growing Mycobacterium smegmatis 139; method in brief: as §1
[6] = test system: Mycolicibacterium smegmatis; assay: In vitro activity of compound against rapidly growing Mycobacterium smegmatis 1442; method in brief: as §1
[7] = test system: Mycolicibacterium smegmatis; assay: In vitro activity of compound against rapidly growing Mycobacterium smegmatis 31; method in brief: as §1
Mycobacterium xenopi [8] = assay: In vitro activity compound against slowly growing Mycobacterium xenopi 1446; method in brief: as §1
Mycobacterium xenopi [9] = assay: In vitro activity of compound against slowly growing Mycobacterium xenopi 554; method in brief: as §1
Mycobacterium xenopi [10] = assay: In vitro activity of compound against slowly growing Mycobacterium xenopi 555; method in brief: as §1
Mycolicibacterium phlei [11] = assay: In vitro activity of compound against rapidly growing Mycobacterium phlei 141; method in brief: as §1
Mycolicibacterium phlei [12] = assay: In vitro activity of compound against rapidly growing Mycobacterium phlei 1283; method in brief: as §1
Mycolicibacterium phlei [13] = assay: In vitro activity of compound against rapidly growing Mycobacterium phlei 1289; method in brief: as §1
Mycobacterium kansasii [14] = assay: In vitro activity of compound against slowly growing Mycobacterium kansasii 1299; method in brief: as §1
Mycobacterium marinum [15] = assay: In vitro activity of compound against slowly growing Mycobacterium marinum 1388; method in brief: as §1
Mycobacterium marinum [16] = assay: In vitro activity of compound against slowly growing Mycobacterium marinum 1390; method in brief: as §1
Mycobacterium marinum [17] = assay: In vitro activity of compound against slowly growing Mycobacterium marinum 1391; method in brief: as §1
[18] = test system: Mycolicibacterium fortuitum; assay: In vitro activity of compound against rapidly growing Mycobacterium fortuitum 114; method in brief: as §1
[19] = test system: Mycolicibacterium fortuitum; assay: In vitro activity of compound against rapidly growing Mycobacterium fortuitum 1285; method in brief: as §1
[20] = test system: Mycolicibacterium fortuitum; assay: In vitro activity of compound against rapidly growing Mycobacterium fortuitum 1287; method in brief: as §1
[21] = test system: Mycolicibacterium fortuitum; assay: In vitro activity compound against rapidly growing Mycobacterium fortuitum 1302; method in brief: as §1
[22] = test system: Mycolicibacterium fortuitum; assay: In vitro activity of compound against rapidly growing Mycobacterium fortuitum 140; method in brief: as §1
[23] = test system: Mycolicibacterium fortuitum; assay: In vitro activity compound against rapidly growing Mycobacterium fortuitum 1440; method in brief: as §1
[24] = test system: Mycolicibacterium fortuitum; assay: In vitro activity of compound against rapidly growing Mycobacterium fortuitum 646; method in brief: as §1
[25] = test system: Mycolicibacterium fortuitum; assay: In vitro activity of compound against rapidly growing Mycobacterium fortuitum 726; method in brief: as §1
Mycobacterium gordonae [26] = assay: In vitro activity of compound against slowly growing Mycobacterium gordonae 1294; method in brief: as §1
Mycobacterium gordonae [27] = assay: In vitro activity of compound against slowly growing Mycobacterium gordonae 1441; method in brief: as §1
Mycobacterium kansasii [28] = assay: In vitro activity of compound against slowly growing Mycobacterium kansasii 1291; method in brief: as §1
Mycobacterium kansasii [29] = assay: In vitro activity of compound against slowly growing Mycobacterium kansasii 1298; method in brief: as §1
[30] = test system: Mycolicibacterium flavescens; assay: In vitro activity of compound against rapidly growing Mycobacterium flavescens 1284; method in brief: as §1
[31] = test system: Mycolicibacterium flavescens; assay: In vitro activity of compound against rapidly growing Mycobacterium flavescens 1286; method in brief: as §1
Mycobacterium marinum [32] = assay: In vitro activity of compound against slowly growing Mycobacterium marinum 1392 h; method in brief: as §1
Mycobacterium marinum [33] = assay: In vitro activity of compound against slowly growing Mycobacterium marinum 1393; method in brief: as §1
Mycobacterium marinum [34] = assay: In vitro activity of compound against slowly growing Mycobacterium marinum 1394; method in brief: as §1
Mycobacterium marinum [35] = assay: In vitro activity of compound against slowly growing Mycobacterium marinum 1447; method in brief: as §1
[36] = test system: Mycobacterium tuberculosis; assay: In vitro antibacterial activity of compound against Mycobacterium tuberculosis H37Rv ATCC 9660
Mycobacteroides chelonae = assay: In vitro activity of compound against rapidly growing Mycobacterium chelonae 1443; method in brief: as §1
Mycobacterium avium [37] = assay: 50% inhibition of the 20 Mycobacterium (MAC) avium complex clinical isolates
Method in brief: (§2)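 Agar-dilution MICs, 2-fold dilutions over 128-0.0001 μg/mL, on Middlebrook 7H10 agar with 2% glycerol and 10% OADC. Organisms from Loevenstein-Jensen slants were grown in 7H9 broth with 0.5% Tween and 10% OADC, adjusted to McFarland no. 1, and spotted with a multipoint inoculator. Plates were sealed and incubated at 22, 30 or 37 °C for 4-20 days depending on strain.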

Mycobacterium avium [38] = assay: Minimum inhibitory concentration of compound against 20 Mycobacterium avium complex (MAC) clinical isolates; method in brief: as §2
Neisseria gonorrhoeae = assay: In vitro antibacterial activity of compound against Neisseria gonorrhoeae ISM 68/126
Pseudomonas aeruginosa = assay: In vitro antibacterial activity of compound against Pseudomonas aeruginosa ATCC 10145
Method in brief: (§3)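 Twofold microdilution MIC in Iso-Sensitest broth over 128-0.0001 µg/mL. Inoculum was 10^4 cfu/mL, with incubation at 37 °C for 18-24 h.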

Proteus vulgaris = assay: In vitro antibacterial activity of compound against Proteus vulgaris X19H ATCC 881
[39] = test system: Staphylococcus epidermidis; assay: In vitro antibacterial activity of compound against Staphylococcus epidermidis ATCC 12228; method in brief: as §3
Streptococcus pyogenes = assay: In vitro antibacterial activity of compound against Streptococcus pyogenes C 203 SKF 13400
Method in brief: (§4)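 Streptococcal MICs were run by twofold microdilution in Todd-Hewitt broth over 128-0.0001 µg/mL. Inoculum was 10^4 cfu/mL, with incubation at 37 °C for 18-24 h.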

Staphylococcus aureus = assay: In vitro antibacterial activity of compound against Staphylococcus aureus Tour L 165; method in brief: as §3
Streptococcus pneumoniae = assay: In vitro antibacterial activity of compound against Streptococcus pneumoniae UC 41; method in brief: as §4
Enterococcus faecalis = assay: In vitro antibacterial activity of compound against Streptococcus faecalis ATCC 7080.; method in brief: as §3
[40] = test system: Mycolicibacterium fortuitum; assay: In vitro activity of compound against rapidly growing Mycobacterium fortuitum 645; method in brief: as §1
Haemophilus influenzae = assay: In vitro antibacterial activity of compound against Haemophilus influenzae ATCC 19418
Mycobacterium xenopi [41] = assay: In vitro activity of compound against slowly growing Mycobacterium xenopi 556; method in brief: as §1

COC1/C=C/OC2(C)Oc3c(C)c(O)c4c(O)c(c5c(c4c3C2=O)=NC2(CCN(CC(C)C)CC2)N=5)NC(=O)/C(C)=C\C=C\C(C)C(O)C(C)C(O)C(C)C(OC(C)=O)C1C (configuration not stated)
0.061 µg/mL: MIC50 (Mycolicibacterium phlei [11])
4 µg/mL: MIC50 [5] | MIC50 [6] | MIC50 [7] | MIC50 [19] | MIC50 [22]
0.5 µg/mL: MIC50 (Mycobacterium kansasii [14]) | MIC50 (Mycobacterium gordonae [26]) | MIC (Neisseria gonorrhoeae)
16 µg/mL: MIC (Escherichia coli) | MIC (Klebsiella pneumoniae) | MIC50 [23] | MIC50 [25] | MIC (Proteus vulgaris)
0.25 µg/mL: MIC50 (Mycobacterium marinum [15]) | MIC50 (Mycobacterium marinum [17]) | MIC50 (Mycobacterium marinum [32]) | MIC50 (Mycobacterium marinum [33]) | MIC50 (Mycobacterium marinum [34]) | MIC50 (Mycobacterium marinum [35]) | MIC50 (Mycobacterium avium [38])
2 µg/mL: MIC50 [4] | MIC50 (Mycolicibacterium phlei [13]) | MIC (Enterococcus faecalis)
0.063 µg/mL: MIC50 [3] | MIC50 (Mycobacterium kansasii [29]) | MIC50 [31] | MIC (Staphylococcus aureus)
0.008 µg/mL: MIC [36]
1 µg/mL: MIC50 (Mycobacterium marinum [16]) | MIC50 [20] | MIC50 [21] | MIC50 (Mycobacterium gordonae [27]) | MIC50 (Mycobacterium kansasii [28]) | MIC50 (Mycobacterium avium [37]) | MIC50 [40]
0.125 µg/mL: MIC50 (Mycobacterium xenopi [8]) | MIC50 (Mycobacterium xenopi [9]) | MIC50 (Mycobacterium xenopi [10]) | MIC (Haemophilus influenzae) | MIC50 (Mycobacterium xenopi [41])
0.032 µg/mL: MIC50 [1] | MIC50 [2] | MIC [39] | MIC (Streptococcus pyogenes) | MIC (Streptococcus pneumoniae)
32 µg/mL: MIC50 (Mycobacteroides chelonae)
8 µg/mL: MIC50 [18] | MIC50 [24] | MIC50 [30] | MIC (Pseudomonas aeruginosa)
0.016 µg/mL: MIC50 (Mycolicibacterium phlei [12])
